The text below walks through data of ChEMBL document CHEMBL1955813, “Synthesis of new troglitazone derivatives: anti-proliferative activity in breast cancer cell lines and preliminary toxicological study” (Eur J Med Chem, 2012).

One data set concerns Hepatocyte. As to the kind of experiment: Cytotoxicity against human hepatocytes assessed as cell viability up to 50 uM after 90 mins by MTT assay. It is filed as cell-based. The settings on record: 1.5 h. An outline of the steps: (§1)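 Cryopreserved primary human hepatocytes, 0.1 × 10⁶ cells/well in DMEM with gentamycin, insulin, 10 µM dexamethasone, 37 °C, 5% CO₂. Equilibrated 30 min with stirring at 900 rpm, then compound or DMSO (0.4%) added, 0.5–100 µM (7 levels), triplicate. After 90 min, MTT added for 30 min at 37 °C; formazan dissolved in DMSO, A595; viability as % of DMSO control.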

For a further data set, the system named is MDA-MB-231. Put plainly: Antiproliferative activity hormone-independent human MDA-MB-231 cells after 24 hrs by luminescent cell viability assay. Type of data set: functional, cell-based. The conditions noted are these: MDA-MB-231, 24 h. An outline of the steps:
(§2)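 Seeded at 8.10⁴ cells/well; after 24 h attachment, medium switched to 1% FCS with 2 mM L-glutamine and compounds added. MCF-7 grown in phenol red DMEM, MDA-MB-231 in L-15 (both 10% FCS, 37 °C). Exposure 24 h; controls 0.1% DMSO. Cells washed, trypsinized, quantified by CellTiter-Glo luminescence. Triplicate; IC50 = concentration halving viable cell number.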

A short description of data set [1]: Cytotoxicity against human hepatocytes assessed as cell viability at 100 uM after 90 mins by MTT assay relative to control. The conditions noted are these: read-out: Activity. Type of data set: cell-based, Hepatocyte. An outline of the steps:
as §1

For a further data set, the system named is MCF7. As to the kind of experiment: Antiproliferative activity hormone-dependent human MCF7 cells after 24 hrs by luminescent cell viability assay. It is filed as functional, cell-based. The conditions noted are these: MCF7, 24 h. An outline of the steps:
as §2

The nature of data set [2]: Cmax in human at 600 mg/day. Type of data set: ADME, organism-based. More on the design: dose 600 mg/day. The conditions noted are these: plasma.
A short description of data set [3]: Ratio of drug level in liver to plasma in rat. Type of data set: ADME, tissue-based. The conditions noted are these: liver and plasma.

As a reminder, the IC50 is the concentration that inhibits the measured activity by half. High values mean weaker potency, low ones greater potency. With `Cc1c(C)c2c(c(C)c1OC(=O)CCCCCCCNC(=O)OC(C)(C)C)CCC(C)(COc1ccc(/C=C3\SC(=O)NC3=O)cc1)O2` (racemic), in the data set with Hepatocyte, the Activity entry is “Non-toxic”. Further, the IC50 was 3.2 µM in the data set on MDA-MB-231 and 13 µM in the data set on MCF7. Besides, in data set [1], the viability at 1.5 h, 100 µM stood at 79%.
Regarding `Cc1c(C)c2c(c(C)c1OC(=O)CCCCCCCNC(=O)CCCC[C@@H]1SC[C@@H]3NC(=O)N[C@@H]31)CCC(C)(COc1ccc(/C=C3\SC(=O)NC3=O)cc1)O2` (stereo partly drawn), the IC50 with MDA-MB-231 is 3.7 µM; in the data set on MCF7, 26 µM. Moreover, the viability at 1.5 h, 100 µM in data set [1] is 61%.
For `Cc1c(C)c2c(c(C)c1OC(=O)OC(C)(C)C)CCC(C)(COc1ccc(/C=C3\SC(=O)NC3=O)cc1)O2` (racemic), the results for the IC50 in the data set with MDA-MB-231 and in the data set on MCF7 were 3.3 µM and 7.7 µM, respectively. The viability at 1.5 h, 100 µM in data set [1] was determined as 75%.
With `Cc1c(C)c2c(c(C)c1OC(=O)CCCCCCCN)CCC(C)(COc1ccc(/C=C3\SC(=O)NC3=O)cc1)O2` (racemic), the results for the IC50 with MDA-MB-231 and in the data set on MCF7 were 5 µM and 3.2 µM, respectively. Besides, the viability at 1.5 h, 100 µM in data set [1] stood at 57%.
The corresponding values for `Cc1c(C)c2c(c(C)c1OC(=O)CCCC[C@@H]1SC[C@@H]3NC(=O)N[C@@H]31)CCC(C)(COc1ccc(CC3SC(=O)NC3=O)cc1)O2` (mixture of isomers) are 6.5 µM, 15.9 µM and 50%.
Usually Cmax stands for the peak of the concentration-time curve. As a reminder, the Kp is tissue or fluid exposure divided by exposure in the circulation. Regarding `Cc1c(C)c2c(c(C)c1O)CCC(C)(COc1ccc(CC3SC(=O)NC3=O)cc1)O2` (stereo not drawn) [TROGLITAZONE], the Activity entry in the data set on Hepatocyte was “Non-toxic”. Further, the concentration in data set [2] peaked (Cmax) at 6.3 µM. Besides, the IC50 is 15.7 µM in the data set on MDA-MB-231 and 35.4 µM in the data set with MCF7. Also, the viability at 1.5 h, 100 µM in data set [1] turned out to be 52%. Also, in data set [3], the Kp is 10.
For the compound `Cc1c(C)c2c(c(C)c1OC(=O)CCC(=O)O)CCC(C)(COc1ccc(/C=C3\SC(=O)NC3=O)cc1)O2` (racemic), the IC50 in the data set with MDA-MB-231 was more than 25 µM; with MCF7, more than 50 µM. The viability at 1.5 h, 100 µM in data set [1] is 54%.
Turning to `Cc1c(C)c2c(c(C)c1O)CCC(C)(COc1ccc(/C=C3\SC(=O)NC3=O)cc1)O2` (racemic), the Activity result with Hepatocyte is “Non-toxic”. For the same compound, the IC50 stood at 16.6 µM in the data set on MDA-MB-231 and 29.7 µM in the data set with MCF7. Besides, the viability at 1.5 h, 100 µM in data set [1] worked out at 63%.
As for `Cc1c(C)c2c(c(C)c1OC(=O)CCCC[C@@H]1SC[C@@H]3NC(=O)N[C@@H]31)CCC(C)(COc1ccc(/C=C3\SC(=O)NC3=O)cc1)O2` (mixture of isomers), the IC50 with MDA-MB-231 came to 3.5 µM; in the data set with MCF7 it was 11.2 µM. Moreover, the viability at 1.5 h, 100 µM in data set [1] came to 66%.
With `Cc1c(C)c2c(c(C)c1OC(=O)CCC(=O)O)CCC(C)(COc1ccc(CC3SC(=O)NC3=O)cc1)O2` (racemic), the figures for the IC50 in the data set on MDA-MB-231 and with MCF7 were more than 25 µM and more than 50 µM, respectively. In data set [1], the viability at 1.5 h, 100 µM turned out to be 76%.
For the compound `Cc1cc(C)c2c(c1C)OC(C)(COc1ccc(/C=C3\SC(=O)NC3=O)cc1)CC2` (racemic), in the data set with Hepatocyte, the Activity entry is given as “Non-toxic”. Besides, the IC50 was 10.8 µM with MDA-MB-231 and 12.5 µM in the data set on MCF7. Besides, the viability at 1.5 h, 100 µM in data set [1] was 84%.
Take `CC(=O)NCCNC(=O)CCC(=O)Oc1c(C)c(C)c2c(c1C)CCC(C)(COc1ccc(/C=C3\SC(=O)NC3=O)cc1)O2` (racemic): the IC50 in the data set on MDA-MB-231 was more than 25 µM; in the data set on MCF7 it was more than 50 µM. Moreover, in data set [1], the viability at 1.5 h, 100 µM amounted to 75%.
The corresponding values for `Cc1c(C)c2c(c(C)c1OC(=O)OC(C)(C)C)CCC(C)(COc1ccc(CC3SC(=O)NC3=O)cc1)O2` (racemic) are 3.8 µM, 11.2 µM and 47%.
The corresponding values for `Cc1cc(C)c2c(c1C)OC(C)(COc1ccc(CC3SC(=O)NC3=O)cc1)CC2` (racemic) are 12.3 µM, 20 µM and 66%.
